# The list is not random: actives were taken first. Their share in the collection is about 2.1%.
# PGC1a acetyl inh: PGC1a acetylation modulation, inhibitor mode; U2OS PGC1a acetylation, AlphaScreen anti-acetyl-lysine; with virally co-expressed GCN5 acetyltransferase; inhibition, % at 15.6 µM; 0.17% of 350,000 active; AID 651687;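 active = every replicate shows inhibition of at least 40%; inconclusive = mean inhibition at least 40% but some replicate below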;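 also: 0% = neutral control wells and 100% = positive control wells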
# Xi reactivation: X-chromosome reactivation activator. XiGFP mouse fibroblasts, % GFP-positive cells imaging, 3 d; cells co-treated with 5-aza-dC sensitizer; scaled so ellipticine positive control = 100%. activation, % at 7.58 µM. 0.055% of 360,000 active. AID 743238;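 active = mean normalized replicate activation at least 10% and every replicate at or above 10%; inconclusive = only one of the two criteria met; inactive = mean below 10% and not all replicates reach 10%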;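 also: 0% = median of on-plate neutral control wells and 100% = ellipticine 6 µM median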
#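 Material: XiGFP fibroblasts, SV40-immortalized; Buffer or medium: DMEM containing 5-aza-dC; Compound dosing: single point; Times: 3 days compound exposure.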
# EWS-Fli block: inhibitors of EWS/Fli oncoprotein transcriptional activity. A673 NR0B1-luciferase reporter, viability-normalised. inhibition, % at 12.6 µM. 0.67% of 350,000 active;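 active = mean inhibition of at least 50% after viability correction, with every replicate also passing that limit; inconclusive = mean reaches 50% but only one of two replicates passes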;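 also: firefly luciferase signal divided by Alamar Blue viability fluorescence both relative to DMSO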
# GSIS activator: primary screen for activators of insulin secretion dependent on glucose, INS-1E cells, GLuc reporter luminescence. INS-1E GLuc reporter insulin secretion, 2-3 h. 0.61% of 370,000 active. activation, % at 16.6 µM;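 active = lowest replicate activation of at least 40%, so every replicate reaches that level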;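 also: 0% = median of neutral control wells and 100% = median of IBMX positive control wells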
# PAX8 inh HTS: PAX8 transcriptional activity inhibition; inhibition, % at 12.6 µM; RMG-I TPO-luciferase reporter, SteadyGlo, 24 h; 1.2% of 360,000 active;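 active = mean replicate inhibition at least 60% with every replicate also reaching 60%; inconclusive = only one of the two criteria is met; inactive = mean below 60% and not all replicates reaching 60%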;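 also: luciferase light reporting Pax8 driven TPO promoter activity; plate controls were median of neutral control wells for no effect and mitoxantrone controls for full effect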
# MLL AF4-AF9 inh: inhibitors of human MLL-AF4/AF9 interaction; inhibition, % at 10 µM; AlphaScreen, biotin-AF4 peptide binding to FLAG-AF9; 0.47% of 350,000 active;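 active = every replicate reaching a set inhibition limit, whatever the replicate mean, cut at about 25% in these data; inconclusive = mean inhibition reaches that limit but some replicates miss it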;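 also: 0% = plate neutral control median and 100% = total signal loss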
# Target sequence (P42568 whole entry, looked up): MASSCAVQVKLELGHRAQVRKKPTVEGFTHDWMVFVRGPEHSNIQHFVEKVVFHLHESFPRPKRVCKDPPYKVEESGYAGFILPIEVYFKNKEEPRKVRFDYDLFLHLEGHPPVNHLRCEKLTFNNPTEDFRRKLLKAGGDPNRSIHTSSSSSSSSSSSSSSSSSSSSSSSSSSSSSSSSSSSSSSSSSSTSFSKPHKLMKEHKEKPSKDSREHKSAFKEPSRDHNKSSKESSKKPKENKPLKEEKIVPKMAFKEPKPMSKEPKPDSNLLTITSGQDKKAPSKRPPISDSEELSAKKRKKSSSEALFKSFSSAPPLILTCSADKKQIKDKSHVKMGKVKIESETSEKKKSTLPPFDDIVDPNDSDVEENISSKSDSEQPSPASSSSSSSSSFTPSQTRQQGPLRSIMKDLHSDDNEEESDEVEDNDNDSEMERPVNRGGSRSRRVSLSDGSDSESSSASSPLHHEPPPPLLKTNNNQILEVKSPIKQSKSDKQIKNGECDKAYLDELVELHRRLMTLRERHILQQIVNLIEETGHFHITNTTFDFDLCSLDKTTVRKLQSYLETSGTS
# * marks the source's active call; other numbers are inactive results; u = inconclusive; x = no result shown.
SMILES,PGC1a acetyl inh,Xi reactivation,EWS-Fli block,GSIS activator,PAX8 inh HTS,MLL AF4-AF9 inh
O=C(C[C@H]1C=C[C@H](NC(=O)C2CC2)[C@@H](CO)O1)NCc1ccccc1Cl,5,0,0,-7,0,0
CC(C)[C@H](C)NC(=O)N(C)C[C@H]1OCc2ccccc2-c2c(n(C)c3ccccc23)C(=O)N([C@@H](C)CO)C[C@H]1C,-18,0,-1,-21,x,-3
O=C(C[C@H]1CC[C@H](NC(=O)NC2CCCCC2)[C@H](CO)O1)NCc1ccc(Cl)cc1,54*,0,4,19,-6,-1
COC(=O)C1=C(C)N(Cc2ccccc2C(F)(F)F)C(=NCc2ccc3c(c2)OCO3)NC1c1ccc(F)cc1 (centres undefined),x,0,24,x,-12,x
CCC(=O)N1CC2(CN(C(C)=O)C2)c2c([nH]c3cc(OC)ccc23)[C@@H]1CO,1,0,6,2,-20,-10
COc1ccc2c3c(n(C)c2c1)[C@H](CO)N(C(=O)C1CC1)CC31CN(Cc2cccc(F)c2)C1,x,0,4,-1,37,22
COc1ccc2c3c(n(C)c2c1)[C@H](CO)N(C(=O)NC(C)C)CC31CCN(C(C)=O)CC1,7,0,0,25,x,-3
C[C@@H]1CCCCO[C@H](CN(C)S(=O)(=O)c2ccc(F)cc2)[C@@H](C)CN([C@@H](C)CO)C(=O)c2cc(NC(=O)Nc3ccc(C(F)(F)F)cc3)ccc2O1,17,0,49,4,65*,-5
CCC(=O)Nc1ccc2c(c1)C(=O)N(C)C[C@H](OC)[C@@H](C)CN(C(=O)CC)[C@@H](C)CO2,10,0,2,-3,x,1
CS(=O)(=O)N1[C@@H]2CN(CC(F)(F)F)C[C@H]1C2c1ccc(Br)cc1 (some centres undefined),x,0,x,-19,x,x
O=C(NCc1ccco1)C1Cc2c(-c3cccc(F)c3)ccnc2O1 (centres undefined),-40,1,54*,-3,31,0
O=S(=O)(N[C@H]1CC[C@@H](CCn2cc(Cc3ccccc3)nn2)O[C@@H]1CO)c1ccccc1F,-6,0,x,-14,x,1
COc1cc2c(c(OC)c1OC)CC(=O)N(C)CC2,2,x,x,10,x,x
O=C(O)c1ccc(/C=N/n2c(C3CCCCC3)n[nH]c2=S)cc1,x,0,-1,63*,-2,-15
COc1ccc2c(c1)OC[C@H]1[C@H]2N2C(=O)c3cc(F)ccc3NC(=O)[C@@]2(C)[C@H]1c1ccccc1,-6,0,2,-64,2,7
C[C@@]12C(=O)Nc3ccccc3C(=O)N1[C@H]1c3cc(Br)ccc3OC[C@@H]1[C@@H]2c1ccccc1,-3,0,56*,1,20,0
O=S(=O)(N[C@@H]1CC[C@H](CCn2cc(-c3cccc(F)c3)nn2)O[C@H]1CO)c1ccc(F)cc1,-9,0,6,-15,x,-2
CO[C@H](CN(C)C(=O)c1ccc2c(c1)OCO2)[C@H](C)CN([C@@H](C)CO)S(=O)(=O)c1ccc(F)cc1,3,0,1,-5,x,-1
COc1ccc(CNCCC(c2ccc(OC)cc2)c2ccccc2OC)cc1 (centres undefined),-3,0,42,-23,20,6
O=C(N/N=C/c1ccc(O)c2ncccc12)c1cccc(Br)c1,u,2,21,11,72*,2
C[C@H]1CCCCO[C@H](CN(C)S(=O)(=O)c2ccccc2)[C@@H](C)CN([C@@H](C)CO)C(=O)c2cc(NC(=O)Nc3ccc(C(F)(F)F)cc3)ccc2O1,5,0,3,23,68*,0
CC(=O)N1CC(=O)N2[C@H](CO)[C@@H](c3ccc(-c4ccccc4)cc3)[C@@H]2C1,x,1,x,2,x,x
COc1cc(OC)c2c(-c3cccc(-c4ccc(N(C)C)cc4)c3)cc(=O)oc2c1,-9,0,u,12,77*,9
O=C(Nc1ccc(Cl)cc1)Nc1nnc(-c2ccncc2)s1,0,0,x,47,2,x
CC(=O)Nc1cccc(NC(=O)/C=C/c2ccc(S(=O)(=O)N3CCOCC3)cc2)c1,1,0,0,-4,18,2
SMILES,PGC1a acetyl inh,Xi reactivation,EWS-Fli block,GSIS activator,PAX8 inh HTS,MLL AF4-AF9 inh
O=C(Nc1cccc(Cl)c1)Nc1nnc(CSCCOc2ccc(Cl)cc2)s1,-5,0,x,54*,107*,x
C[C@H](NC(=O)[C@H]1[C@H](CO)[C@H]2Cn3c(cccc3=O)[C@H]2N1CC1CCCCC1)c1ccccc1,-3,0,x,0,22,2
COc1ccc(C2=NOC(C(=O)Nc3cccnc3)C2)cc1OC (centres undefined),-2,0,6,75*,-2,-20
CCN1[C@@H]2c3ccc(C4=CCCC4)c(=O)n3C[C@H]1[C@H](CO)[C@H]2C(=O)NCc1ccccn1,x,0,-6,21,x,-2
Cc1ccc2nc(NNC(=O)c3ccc4c(c3)OCCO4)sc2c1,-4,0,-9,x,11,1
COCCOC(=O)C1=C(C)NC(=O)N(C(C)=O)C1c1ccc(Cl)cc1 (centres undefined),-5,x,x,56*,x,x
COc1cc(CNCCN2CCOCC2)ccc1OCc1ccc(Cl)cc1Cl,101*,x,x,-13,x,x
FC(F)(F)c1ccc(Cl)c(-n2c(Cc3cccs3)n[nH]c2=S)c1,7,0,-4,41*,26,-4
COc1ccc(-c2noc(-c3ccccc3F)n2)cc1,-2,0,8,2,-105,-44
C[C@@H]1CN([C@@H](C)CO)C(=O)c2c(c3ccccc3n2C)-c2ccccc2CO[C@@H]1CN(C)S(=O)(=O)c1cccc(F)c1,-5,0,-1,-7,-55,0
COc1ccc(NC(=O)N2CCCCN3[C@@H](CO)[C@@H](c4ccc(C5=CCCC5)cc4)[C@@H]3C2)cc1,-49,x,4,x,82*,13
C[C@@H]1CN([C@H](C)CO)C(=O)CCCn2nncc2CO[C@H]1CN(C)C(=O)Nc1ccc(-c2cccs2)cc1,-14,0,1,-6,70*,4
CCn1c(/C=C/c2ccccc2C)nc2ccccc2c1=O,1,0,-19,-17,-46,2
Cn1c(O)c(/C=C2\C=NN=C2c2ccccc2)sc1=S,x,0,13,-6,12,x
C[C@H](CO)N1C[C@H](C)[C@H](CN(C)C(=O)Nc2ccc(F)cc2)Oc2c(NS(=O)(=O)c3ccc(F)cc3)cccc2C1=O,4,0,-1,-11,x,0
Cn1c(-c2ccccc2)cc2onc(-c3ccccc3)c2c1=O,13,0,81*,-1,14,-7

# Assay outcomes from PubChem BioAssay.
